Measurements: ChEMBL document CHEMBL1149246, “Discovery of bicyclic thymidine analogues as selective and high-affinity inhibitors of Mycobacterium tuberculosis thymidine monophosphate kinase” (J Med Chem, 2004)
Activity calls are given as the source filed them. The calls are words filed in the database; no cut-off is given here.

T1: Thymidylate kinase (Mycobacterium tuberculosis, UniProt P9WKE1)
T1 sequence (P9WKE1 whole entry): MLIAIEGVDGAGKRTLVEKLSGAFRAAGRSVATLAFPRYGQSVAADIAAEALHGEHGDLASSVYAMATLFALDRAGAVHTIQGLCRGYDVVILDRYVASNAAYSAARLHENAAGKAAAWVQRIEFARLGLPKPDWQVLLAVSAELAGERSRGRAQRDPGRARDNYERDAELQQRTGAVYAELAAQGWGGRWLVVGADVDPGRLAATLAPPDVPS

T2: Thymidylate kinase (Mycobacterium tuberculosis) (UniProt P9WKE1)
T2 sequence (whole entry): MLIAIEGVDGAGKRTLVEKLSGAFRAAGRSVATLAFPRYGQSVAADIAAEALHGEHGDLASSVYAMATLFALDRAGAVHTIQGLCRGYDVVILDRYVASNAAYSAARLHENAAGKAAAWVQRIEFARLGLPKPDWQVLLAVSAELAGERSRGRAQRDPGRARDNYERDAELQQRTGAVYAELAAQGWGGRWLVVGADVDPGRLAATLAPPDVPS

T3: Thymidylate kinase (Homo sapiens, UniProt P23919)
T3 sequence (P23919 whole entry): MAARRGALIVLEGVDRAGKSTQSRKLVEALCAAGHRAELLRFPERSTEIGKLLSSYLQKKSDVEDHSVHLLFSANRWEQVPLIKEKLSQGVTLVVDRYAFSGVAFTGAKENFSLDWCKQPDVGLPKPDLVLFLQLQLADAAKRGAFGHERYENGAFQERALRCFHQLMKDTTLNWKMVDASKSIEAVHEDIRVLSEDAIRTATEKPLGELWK

T4: Thymidylate kinase (Homo sapiens) (UniProt P23919)
T4 sequence (whole entry): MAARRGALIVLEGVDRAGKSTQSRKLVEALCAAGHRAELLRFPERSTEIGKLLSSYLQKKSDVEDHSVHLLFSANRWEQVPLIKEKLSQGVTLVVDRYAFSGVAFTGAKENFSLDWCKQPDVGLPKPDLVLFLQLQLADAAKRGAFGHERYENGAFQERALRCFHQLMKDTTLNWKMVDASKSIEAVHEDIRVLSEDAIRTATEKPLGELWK


Key:
Thymidylate kinase [1] = target: T1, Thymidylate kinase; experiment: Inhibition of Mycobacterium tuberculosis TMPK by coupled spectrophotometric assay
[2] = target: T2, Thymidylate kinase (Mycobacterium tuberculosis); experiment: Inhibition of Mycobacterium tuberculosis TMPK at 1 mM by coupled spectrophotometric assay
Method in brief: (§1)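 Thymidylate kinase activity (M. tuberculosis or human enzyme) measured by coupled spectrophotometric assay at 334 nm, following NADH consumption. Medium: 50 mM Tris-HCl pH 7.4, 50 mM KCl, 2 mM MgCl2, 0.2 mM NADH, 1 mM phosphoenol pyruvate, 2 units each lactate dehydrogenase, pyruvate kinase and nucleoside diphosphate kinase. ATP fixed at 0.5 mM, dTMP at 0.05 mM; analogue 0.1–2.5 mM.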

Thymidylate kinase [3] = target: T3, Thymidylate kinase; experiment: (§2) Inhibition of human TMPK by coupled spectrophotometric assay; method in brief: as §1
[4] = Selectivity index, Ki for human TMPK/Ki for Mycobacterium tuberculosis TMPK
[5] = target: T4, Thymidylate kinase (Homo sapiens); experiment: Inhibition of human TMPK at 2 mM by coupled spectrophotometric assay; method in brief: as §1
[6] = compound: Cc1cn([C@H]2C[C@H](O)[C@@H](COP(=O)(O)O)O2)c(=O)[nH]c1=O; experiment: as §2; method in brief: as §1

Molecule	Ki (Thymidylate kinase [1]) [µM]	Ki (Thymidylate kinase [3]) [µM]	Ratio Ki [4]	also measured
Cc1cn([C@@H]2O[C@H](CO)[C@@H](CN=[N+]=[N-])[C@H]2F)c(=O)[nH]c1=O	165	–	–	–
Cc1cn([C@@H]2O[C@H](CO)[C@@H](CN)[C@H]2F)c(=O)[nH]c1=O	–	–	–	Activity [2]: inactive
Cc1cn([C@@H]2O[C@H](CO)[C@@H](CN=[N+]=[N-])[C@H]2Cl)c(=O)[nH]c1=O	180	–	–	–
Cc1cn([C@@H]2O[C@H](CO)[C@@H](CN)[C@H]2Cl)c(=O)[nH]c1=O	390	–	–	–
Cc1cn([C@H]2C[C@H](O)[C@@H](CO)O2)c(=O)[nH]c1=O [DOXRIBTIMINE]	–	180	–	–
Cc1cn([C@H]2C[C@H](CN)[C@@H](CO)O2)c(=O)[nH]c1=O	–	220	3.9	–
Cc1cn([C@H]2C[C@H](CN=[N+]=N)[C@@H](CO)O2)c(=O)[nH]c1=O	40	1040	26	–
Cc1cn([C@@H]2O[C@H](CF)[C@@H](CN=[N+]=[N-])[C@H]2F)c(=O)[nH]c1=O	80	–	–	–
Cc1cn([C@@H]2O[C@H](CO)[C@H]3CNC(=O)O[C@H]32)c(=O)[nH]c1=O	13.5	1100	81.5	–
Cc1cn([C@@H]2O[C@H](CO)[C@H]3CNC(=S)O[C@H]32)c(=O)[nH]c1=O	3.5	700	200	–
Cc1cn([C@@H]2C[C@H](CN=[N+]=[N-])[C@@H](CO)O2)c(=O)[nH]c1=O	29	–	–	Activity [5]: inactive
Cc1cn([C@H]2C[C@H](O)[C@@H](COP(=O)(O)O)O2)c(=O)[nH]c1=O	–	–	–	Selectivity index [4]: 1.1
Thymidylate kinase (Homo sapiens), P23919 (protein) MAARRGALIVLEGVDRAGKSTQSRKLVEALCAAGHRAELLRFPERSTEIGKLLSSYLQKKSDVEDHSVHLLFSANRWEQVPLIKEKLSQGVTLVVDRYAFSGVAFTGAKENFSLDWCKQPDVGLPKPDLVLFLQLQLADAAKRGAFGHERYENGAFQERALRCFHQLMKDTTLNWKMVDASKSIEAVHEDIRVLSEDAIRTATEKPLGELWK	–	–	–	Km [6]: 5 µM
